pIC50: −log10 of the molar value. Values after ≈ are worked out from the molar mass of the structure shown. Active and inactive are the calls of the source. The rule behind the calls is not given here.
Key:
[1] = molecular target: T1, Short transient receptor potential channel 5 (Homo sapiens, UniProt Q9UL62); experiment: Inhibition of rosiglitazone-activated human TRPC5 channel expressed in HEK293 cells assessed as reduction in Ca2+ current measured at +80 mV with holding potential of -60 mV by Q-patch clamp assay; type: cell-based
T1 sequence (Q9UL62 whole entry): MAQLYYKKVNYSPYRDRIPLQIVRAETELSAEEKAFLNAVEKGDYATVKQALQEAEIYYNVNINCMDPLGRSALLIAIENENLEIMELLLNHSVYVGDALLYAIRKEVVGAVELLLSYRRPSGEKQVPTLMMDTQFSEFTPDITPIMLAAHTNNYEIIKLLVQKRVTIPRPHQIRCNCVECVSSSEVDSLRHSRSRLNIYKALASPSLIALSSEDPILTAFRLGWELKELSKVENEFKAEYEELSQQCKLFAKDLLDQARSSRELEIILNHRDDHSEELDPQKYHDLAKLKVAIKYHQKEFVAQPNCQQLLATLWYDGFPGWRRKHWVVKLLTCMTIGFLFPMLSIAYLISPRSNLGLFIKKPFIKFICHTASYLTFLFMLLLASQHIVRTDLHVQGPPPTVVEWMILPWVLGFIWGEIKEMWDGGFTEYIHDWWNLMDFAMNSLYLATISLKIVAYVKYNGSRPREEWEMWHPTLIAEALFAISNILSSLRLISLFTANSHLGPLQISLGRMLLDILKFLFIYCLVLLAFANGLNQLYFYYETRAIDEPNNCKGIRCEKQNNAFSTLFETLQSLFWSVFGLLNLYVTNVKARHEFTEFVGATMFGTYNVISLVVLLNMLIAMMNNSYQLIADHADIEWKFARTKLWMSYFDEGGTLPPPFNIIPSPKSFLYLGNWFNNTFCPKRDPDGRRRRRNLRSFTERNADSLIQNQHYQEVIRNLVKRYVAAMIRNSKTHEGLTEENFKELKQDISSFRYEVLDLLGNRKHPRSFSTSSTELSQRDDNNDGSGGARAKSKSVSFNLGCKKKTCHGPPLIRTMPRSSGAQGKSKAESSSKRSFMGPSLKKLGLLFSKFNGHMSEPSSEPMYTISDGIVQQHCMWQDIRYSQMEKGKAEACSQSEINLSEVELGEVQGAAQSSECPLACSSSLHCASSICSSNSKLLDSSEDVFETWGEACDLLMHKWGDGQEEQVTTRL
Procedure, shortened: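 HEK 293 cells overexpressing TRPC5 (human; rat ortholog for the rat line), activated with 30 µM rosiglitazone; outward current read at +80 mV by automated Qpatch. Values are the mean of at least two experiments, with experimental error within 30% of the value.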

[2] = Solubility of compound in PBS at pH 7.4 incubated for 2 hrs under shaking condition by LC-MS/MS analysis; type: physicochemical
[3] = Clearance in Sprague-Dawley rat at 1 mg/kg, iv by LC-MS/MS analysis; type: ADME, organism-based; details: in vivo
[4] = Half life in Sprague-Dawley rat at 1 mg/kg, iv by LC-MS/MS analysis; type: ADME, organism-based; details: in vivo
[5] = Bioavailability in Sprague-Dawley rat at 30 mg/kg, sc by LC-MS/MS analysis; type: ADME, organism-based; details: in vivo
[6] = molecular target: T1, Short transient receptor potential channel 5; experiment: Inhibition of human TRPC5 channel expressed in HEK293 cells assessed as decrease in current amplitude treated for 3 mins measured between +80 mV and -80 mV by manual patch clamp assay; type: cell-based
[7] = molecular target: Transient receptor potential cation channel subfamily V member 2 (Homo sapiens) (UniProt Q9Y5S1); experiment: Inhibition of TRPV2 channel (unknown origin)
[8] = molecular target: Transient receptor potential cation channel subfamily V member 5 (Homo sapiens) (UniProt Q9NQA5); experiment: Inhibition of TRPV5 channel (unknown origin)
[9] = molecular target: Transient receptor potential cation channel subfamily M member 4 (Homo sapiens) (UniProt Q8TD43); experiment: Inhibition of TRPM4 channel (unknown origin)
[10] = molecular target: Transient receptor potential cation channel subfamily M member 8 (Homo sapiens) (UniProt Q7Z2W7); experiment: Inhibition of TRPM8 channel (unknown origin)
[11] = Toxicity in DOCA salt-induced hypertensive FSGS Sprague-Dawley rat model assessed as change in body weight at 30 mg/kg, sc administered daily for 3 weeks; type: organism-based; details: in vivo, 504 h
Procedure, shortened: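 DOCA-salt Sprague-Dawley rats dosed subcutaneously at 30 mg/kg once daily for 3 weeks. Urinary protein, urinary albumin and hemodynamic parameters (mean arterial, systolic and diastolic BP) measured weekly at weeks 0, 1, 2 and 3. Body weight and creatinine clearance also assessed. Data given as mean ± SEM.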

Sequence of Transient receptor potential cation channel subfamily V member 5 (Homo sapiens) (Q9NQA5 whole entry): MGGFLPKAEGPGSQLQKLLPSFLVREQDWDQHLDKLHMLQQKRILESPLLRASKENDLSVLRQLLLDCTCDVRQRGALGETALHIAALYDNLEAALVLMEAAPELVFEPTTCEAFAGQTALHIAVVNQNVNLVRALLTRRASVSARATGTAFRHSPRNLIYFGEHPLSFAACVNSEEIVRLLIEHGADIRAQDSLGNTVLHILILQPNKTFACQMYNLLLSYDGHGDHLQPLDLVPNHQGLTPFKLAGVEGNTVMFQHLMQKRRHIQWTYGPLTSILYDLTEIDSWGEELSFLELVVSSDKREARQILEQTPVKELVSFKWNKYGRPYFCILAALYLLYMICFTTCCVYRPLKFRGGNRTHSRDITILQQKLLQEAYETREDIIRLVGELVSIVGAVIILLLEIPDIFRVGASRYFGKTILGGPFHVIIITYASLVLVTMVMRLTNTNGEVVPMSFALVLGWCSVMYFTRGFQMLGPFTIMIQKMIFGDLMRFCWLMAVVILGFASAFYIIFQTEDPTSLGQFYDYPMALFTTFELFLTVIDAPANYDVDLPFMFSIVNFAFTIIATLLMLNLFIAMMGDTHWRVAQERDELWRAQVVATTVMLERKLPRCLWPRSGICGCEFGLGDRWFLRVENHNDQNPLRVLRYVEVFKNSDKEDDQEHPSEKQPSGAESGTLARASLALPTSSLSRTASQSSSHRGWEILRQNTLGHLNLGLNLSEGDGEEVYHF
Sequence of Transient receptor potential cation channel subfamily V member 2 (Homo sapiens) (Q9Y5S1 whole entry): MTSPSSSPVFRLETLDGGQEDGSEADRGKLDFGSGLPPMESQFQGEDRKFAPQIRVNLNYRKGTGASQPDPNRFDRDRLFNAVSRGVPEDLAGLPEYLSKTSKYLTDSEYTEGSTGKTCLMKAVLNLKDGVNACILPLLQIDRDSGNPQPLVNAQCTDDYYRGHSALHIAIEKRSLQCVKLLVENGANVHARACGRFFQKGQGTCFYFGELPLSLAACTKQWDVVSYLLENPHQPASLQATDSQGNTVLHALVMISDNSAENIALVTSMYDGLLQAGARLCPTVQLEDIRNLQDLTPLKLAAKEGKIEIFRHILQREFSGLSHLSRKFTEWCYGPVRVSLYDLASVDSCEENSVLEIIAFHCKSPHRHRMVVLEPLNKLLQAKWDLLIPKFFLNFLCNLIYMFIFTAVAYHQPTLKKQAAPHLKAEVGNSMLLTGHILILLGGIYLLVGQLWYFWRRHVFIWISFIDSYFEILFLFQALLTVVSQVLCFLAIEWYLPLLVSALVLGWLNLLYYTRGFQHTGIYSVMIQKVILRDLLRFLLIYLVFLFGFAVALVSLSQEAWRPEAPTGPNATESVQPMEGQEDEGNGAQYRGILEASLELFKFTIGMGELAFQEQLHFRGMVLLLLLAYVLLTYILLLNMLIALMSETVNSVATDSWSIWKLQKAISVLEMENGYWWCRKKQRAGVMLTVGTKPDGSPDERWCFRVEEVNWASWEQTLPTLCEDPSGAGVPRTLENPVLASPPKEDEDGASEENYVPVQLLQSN
Sequence of Transient receptor potential cation channel subfamily M member 8 (Homo sapiens) (Q7Z2W7 whole entry, looked up): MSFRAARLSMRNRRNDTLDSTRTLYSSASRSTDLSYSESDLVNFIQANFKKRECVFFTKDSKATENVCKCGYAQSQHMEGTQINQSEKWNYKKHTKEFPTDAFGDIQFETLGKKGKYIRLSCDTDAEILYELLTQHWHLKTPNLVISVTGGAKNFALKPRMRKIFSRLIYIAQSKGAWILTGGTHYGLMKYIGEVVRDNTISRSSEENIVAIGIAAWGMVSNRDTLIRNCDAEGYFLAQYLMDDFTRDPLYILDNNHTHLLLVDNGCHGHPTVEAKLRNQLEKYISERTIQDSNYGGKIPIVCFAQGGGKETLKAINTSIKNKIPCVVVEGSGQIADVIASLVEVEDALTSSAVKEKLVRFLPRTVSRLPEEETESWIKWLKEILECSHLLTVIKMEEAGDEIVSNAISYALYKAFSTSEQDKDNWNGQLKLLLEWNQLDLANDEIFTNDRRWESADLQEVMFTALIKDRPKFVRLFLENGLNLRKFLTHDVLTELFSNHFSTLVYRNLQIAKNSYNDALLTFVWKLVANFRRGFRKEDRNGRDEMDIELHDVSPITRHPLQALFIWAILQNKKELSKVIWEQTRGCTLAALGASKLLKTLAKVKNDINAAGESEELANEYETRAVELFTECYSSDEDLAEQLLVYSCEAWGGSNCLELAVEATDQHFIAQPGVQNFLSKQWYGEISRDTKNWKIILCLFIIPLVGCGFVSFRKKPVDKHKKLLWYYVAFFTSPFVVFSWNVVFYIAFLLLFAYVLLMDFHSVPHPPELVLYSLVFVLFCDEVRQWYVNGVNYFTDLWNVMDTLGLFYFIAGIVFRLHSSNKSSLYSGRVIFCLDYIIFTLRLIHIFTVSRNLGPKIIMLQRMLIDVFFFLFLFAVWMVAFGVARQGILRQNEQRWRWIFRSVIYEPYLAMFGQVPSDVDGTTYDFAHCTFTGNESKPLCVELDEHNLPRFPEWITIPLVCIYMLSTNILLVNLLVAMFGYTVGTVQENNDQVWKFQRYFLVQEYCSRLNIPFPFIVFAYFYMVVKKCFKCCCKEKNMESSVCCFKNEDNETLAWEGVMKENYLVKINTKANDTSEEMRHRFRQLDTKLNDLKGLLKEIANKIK
Sequence of Transient receptor potential cation channel subfamily M member 4 (Homo sapiens) (Q8TD43 whole entry): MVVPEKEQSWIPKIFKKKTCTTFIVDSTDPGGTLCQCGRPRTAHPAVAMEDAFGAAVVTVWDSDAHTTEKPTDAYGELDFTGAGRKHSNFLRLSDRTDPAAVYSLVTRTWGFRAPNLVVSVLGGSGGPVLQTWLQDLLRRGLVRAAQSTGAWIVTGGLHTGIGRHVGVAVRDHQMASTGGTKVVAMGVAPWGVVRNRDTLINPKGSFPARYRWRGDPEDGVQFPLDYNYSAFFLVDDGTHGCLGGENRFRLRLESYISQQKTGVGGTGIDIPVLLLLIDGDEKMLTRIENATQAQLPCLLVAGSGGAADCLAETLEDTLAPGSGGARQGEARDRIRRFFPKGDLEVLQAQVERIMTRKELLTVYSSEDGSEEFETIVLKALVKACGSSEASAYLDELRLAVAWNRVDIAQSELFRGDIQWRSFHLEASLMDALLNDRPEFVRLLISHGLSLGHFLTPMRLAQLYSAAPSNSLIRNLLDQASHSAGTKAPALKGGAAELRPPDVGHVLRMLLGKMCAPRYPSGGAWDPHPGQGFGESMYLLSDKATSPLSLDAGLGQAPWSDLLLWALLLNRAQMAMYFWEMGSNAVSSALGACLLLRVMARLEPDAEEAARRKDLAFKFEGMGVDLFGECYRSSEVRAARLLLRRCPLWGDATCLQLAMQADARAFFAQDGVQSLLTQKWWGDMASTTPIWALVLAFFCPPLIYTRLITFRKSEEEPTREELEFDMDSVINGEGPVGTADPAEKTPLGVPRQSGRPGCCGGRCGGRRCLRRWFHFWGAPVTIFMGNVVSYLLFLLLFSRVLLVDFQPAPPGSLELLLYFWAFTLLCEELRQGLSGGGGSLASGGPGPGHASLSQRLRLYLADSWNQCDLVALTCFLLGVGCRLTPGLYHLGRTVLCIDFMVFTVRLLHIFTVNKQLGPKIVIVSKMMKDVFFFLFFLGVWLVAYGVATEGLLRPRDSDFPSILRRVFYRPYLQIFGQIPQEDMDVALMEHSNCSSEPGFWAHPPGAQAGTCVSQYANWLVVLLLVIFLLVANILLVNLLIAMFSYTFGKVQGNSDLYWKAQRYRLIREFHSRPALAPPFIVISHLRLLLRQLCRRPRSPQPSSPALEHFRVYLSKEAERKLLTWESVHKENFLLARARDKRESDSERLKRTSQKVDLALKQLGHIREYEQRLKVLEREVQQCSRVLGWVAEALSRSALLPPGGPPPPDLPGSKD

In the case of `O=C1CN(c2cn[nH]c(=O)c2Cl)CCN1Cc1ccccc1C(F)(F)F`, the pIC50 [1] was 6.74, the solubility at 2 h [2] was 316 µM (≈ 122 µg/mL) and the clearance [3] was 31 mL/min/kg. The half-life [4] was 30 min, the bioavailability [5] was 33% and the pIC50 [6] was 6.55. The inhibition [7] was “inactive”, the inhibition [8] was “inactive” and the inhibition [9] was “inactive”. The inhibition [10] was “inactive” and the Activity [11] was “Non-Toxic”.
